Results: publication PMC7079113 (Diabetes, Obesity & Metabolism, 2019)
Marks after values point to notes of the source that are not given here.

Legend:
[1] = system: glucose infusion rate; test: 30-hour automated euglycaemic clamp; type: in vivo, patients with type 1 diabetes mellitus (human); conditions: for AUCGIR0–6h, geometric mean (90% CI): 0-6 h; for AUCGIR0–6h, geometric mean (90% CI) / AUCGIR6–30h, geometric mean (90% CI): N = 111 MYL-1501D, 111 US IG, 113 EU IG; for AUCGIR6–30h, geometric mean (90% CI): 6-30 h
[2] = ELISA, ratio of treatments vs US IG
[3] = LC–MS/MS; for AUCins.0‐6h of M1, geometric mean (90% CI) / AUCins.6‐30h of M1, geometric mean (90% CI): secondary PK endpoint, 87 US IG; for AUCins.0‐6h of M1, geometric mean (90% CI): N = 85 MYL-1501D, 84 EU IG; for AUCins.6‐30h of M1, geometric mean (90% CI): N = 87 MYL-1501D, 86 EU IG
[4] = Single-dose safety and local tolerability; type: in vivo, patients with type 1 diabetes mellitus (human); conditions: for Hypoglycaemic events at various time points after the clamp period: > 30 hours after injection, considered a side effect of the patients' usual insulin treatment; for Number of AEs during or after administration / Patients who experienced AEs during or after administration / Patients who experienced AEs during or after administration, percentage: safety population N = 114
In short: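 Randomised crossover in which each patient received three insulin glargine preparations as single s.c. 0.4 U/kg doses, at visits 5–28 days apart (minimum 5-day washout). Each dose was given under a 30-h automated euglycaemic clamp. Safety and injection-site tolerability were assessed at each visit: AEs, haematology, biochemistry, urinalysis, physical exam, vital signs, ECGs and blood glucose. Hypoglycaemia was graded severe/symptomatic/asymptomatic. Results were summarised descriptively.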

[5] = secondary PD, vs US IG, N = 111
[6] = vs US IG, N = 74 (MYL-1501D), 72 (EU IG)

| Substance | AUCGIR0–30h (secondary analysis), geometric LS mean ratio (90% CI) vs US IG ([1]; including very low response profiles, linear mixed model, vs US IG, n = 111) | GIRmax, geometric LS mean ratio (90% CI) vs US IG ([1]; primary PD, vs US IG, N = 102) | AUCGIR0–6h, geometric mean (90% CI) ([1]; secondary PD) | AUCGIR6–30h, geometric mean (90% CI) ([1]; secondary PD) | AUCGIR0–6h, geometric LS mean ratio (90% CI) vs US IG [1, 5] | AUCGIR6–30h, geometric LS mean ratio (90% CI) vs US IG [1, 5] | AUCins.0–30h, geometric LS mean ratio (90% CI) vs US IG ([2]; N = 107) | Cins.max, geometric LS mean ratio (90% CI) vs US IG ([2]; N = 110) | AUCins.0‐6h of M1, geometric LS mean ratio (90% CI) vs US IG ([3]; vs US IG, N = 73 (MYL-1501D), 71 (EU IG)) | AUCins.0–30h of M1, geometric LS mean ratio (90% CI) vs US IG [3, 6] | AUCins.6‐30h of M1, geometric LS mean ratio (90% CI) vs US IG [3, 6] | Cins.max of M1, geometric LS mean ratio (90% CI) vs US IG [3, 6] | AUCins.0‐6h of M1, geometric mean (90% CI) [3] | AUCins.6‐30h of M1, geometric mean (90% CI) [3] | Hypoglycaemic events at various time points after the clamp period [4] | Tolerability ([4]; single s.c. 0.4 U/kg) | Number of AEs during or after administration ([4]; single s.c. 0.4 U/kg) [AEs] | Patients who experienced AEs during or after administration ([4]; single s.c. 0.4 U/kg) [patients] | Patients who experienced AEs during or after administration, percentage ([4]; single s.c. 0.4 U/kg) [%] | Injection site reactions ([4]; mild, single s.c. 0.4 U/kg) |
| --- | --- | --- | --- | --- | --- | --- | --- | --- | --- | --- | --- | --- | --- | --- | --- | --- | --- | --- | --- | --- |
| insulin glargine [EU IG] | 0.96 (0.77–1.20) ^e | 0.98 (0.90–1.07) | 72.8 (49.4–107) mg/kg | 567 (418–769) mg/kg | 0.82 (0.55–1.23) | 1.09 (0.79–1.48) | 1.02 (0.95–1.09) | 1.00 (0.93–1.08) | 1.06 (0.93–1.20) | 1.01 (0.94–1.08) | 1.00 (0.93–1.08) | 1.02 (0.96–1.08) | 203 (180–229) pmol·h/L | 1088 (1001–1181) pmol·h/L | six | generally well tolerated | 34 | 24 | 21.1 | – |
| insulin glargine [US IG] | – | – | 88.3 (59.7–131) mg/kg | 522 (384–710) mg/kg | – | – | – | – | – | – | – | – | 192 (171–217) pmol·h/L | 1086 (1000–1179) pmol·h/L | 16 | generally well tolerated | 34 | 20 | 17.9 | one |
